Source: ChEMBL document CHEMBL1153735, “Synthesis and in vitro cytostatic activity of new beta-D-arabino furan[1',2':4,5]oxazolo- and arabino-pyrimidinone derivatives” (Eur J Med Chem, 2010)
pEC50, pIC50: −log10 of the molar value. Calls of active or inactive are those of the source. The rule behind the calls is not given here.

Legend:
CCRF-CEM = test: Cytotoxicity against human CEM cells after 2 days; format: functional, cell-based; conditions: for pIC50: Homo sapiens, CCRF-CEM, 48 h
[1] = Cytotoxicity against human Molt4/C8 cells after 2 days; format: functional, cell-based; conditions: MOLT-4, 48 h
L1210 = test: Cytotoxicity against mouse L1210 cells after 2 days; format: functional, cell-based; conditions: L1210, 48 h
In short: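 L1210 cells at 300,000–500,000 cells/mL were added to an equal volume of diluted compound. After 2 days at 37 °C, cells were counted with a Coulter counter. IC50 is the concentration that inhibits proliferation by 50%.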

[2] = system: Mammalian orthoreovirus 1; test: Antiviral activity against Reovirus 1 infected in african green monkey Vero cells assessed as inhibition of virus induced cytopathic effect; format: functional, organism-based
In short: (§1)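 Confluent monolayers in 96-well plates were infected with 100 CCID50 of virus, with 1 h adsorption before residual virus was removed. Cultures were then kept with test compound at 200, 40 or 8 μM. Cytopathic effect was scored once it was complete in untreated infected controls.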

Influenza B virus = test: Antiviral activity against influenza B virus infected in MDCK cells assessed as inhibition of virus induced cytopathic effect; format: functional, organism-based
Human alphaherpesvirus 2 = test: Antiviral activity against HSV2 G infected in human HEL cells assessed as inhibition of virus induced cytopathic effect; format: functional, organism-based; conditions: strain G; in short: as §1
Sindbis virus = test: Antiviral activity against Sindbis virus infected in african green monkey Vero cells assessed as inhibition of virus induced cytopathic effect; format: functional, organism-based; in short: as §1
Feline coronavirus = test: Antiviral activity against Feline coronavirus infected in CRFK cells assessed as inhibition of virus induced cytopathic effect; format: functional, organism-based; in short: as §1
Punta Toro virus = test: Antiviral activity against Punta Toro virus infected in african green monkey Vero cells assessed as inhibition of virus induced cytopathic effect; format: functional, organism-based; in short: as §1
Human alphaherpesvirus 1 = test: Antiviral activity against HSV1 KOS infected in human HEL cells assessed as inhibition of virus induced cytopathic effect; format: functional, organism-based; in short: as §1
Vaccinia virus = test: Antiviral activity against Vaccinia virus infected in human HEL cells assessed as inhibition of virus induced cytopathic effect; format: functional, organism-based; conditions: Orthopoxvirus vaccinia
Influenza A virus [3] = test: Antiviral activity against influenza A H3N2 virus infected in […] cells assessed as inhibition of virus induced cytopathic effect; format: functional, organism-based
Influenza A virus [4] = test: Antiviral activity against influenza A H1N1 virus infected in […] cells assessed as inhibition of virus induced cytopathic effect; format: functional, organism-based
Human respirovirus 3 = test: Antiviral activity against Parainfluenza virus 3 infected in african green monkey Vero cells assessed as inhibition of virus induced cytopathic effect; format: functional, organism-based; in short: as §1
[5] = system: Vesicular stomatitis virus; test: Antiviral activity against VSV infected in human HEL cells assessed as inhibition of virus induced cytopathic effect; format: functional, organism-based

O=c1[nH]c2c(c(=O)n1[C@@H]1O[C@H](CO)[C@@H](O)[C@@H]1O)CCCC2
pIC50 (CCRF-CEM): < 3.30 | pIC50 [1]: < 3.30 | pIC50 (L1210): < 3.30

CC(=O)c1c[nH]c(=O)n([C@@H]2O[C@H](CO)[C@@H](O)[C@@H]2O)c1=O
pIC50 (CCRF-CEM): < 3.30 | pIC50 [1]: < 3.30 | pIC50 (L1210): < 3.30

C/C(N)=C1/C=NC(=O)N([C@@H]2O[C@H](CO[Si](C)(C)C(C)(C)C)[C@@H](O[Si](C)(C)C(C)(C)C)[C@@H]2O)C1=O
pIC50 (CCRF-CEM): 4.77 | pIC50 [1]: 4.74

CC(C)(C)[Si](C)(C)OC[C@H]1O[C@H]2Oc3nc(=O)c4c(n3[C@H]2[C@@H]1O[Si](C)(C)C(C)(C)C)CCCC4
pIC50 (CCRF-CEM): 3.67 | pIC50 [1]: 3.73 | pIC50 (L1210): 3.64

Nc1ccn([C@@H]2O[C@H](CO)[C@@H](O)[C@@H]2O)c(=O)n1 [CYTARABINE]
pIC50 (CCRF-CEM): 7.62 | pIC50 (L1210): 7.62

O=c1nc2n(c3c1CCCC3)[C@@H]1[C@H](O2)O[C@H](CO)[C@H]1O
pIC50 (CCRF-CEM): < 3.30 | pIC50 [1]: < 3.30 | pIC50 (L1210): < 3.30

C/C(N)=C1/C=NC(=O)N([C@@H]2O[C@H](CO)[C@@H](O)[C@@H]2O)C1=O
pIC50 (CCRF-CEM): 3.66 | pIC50 [1]: 3.52 | pIC50 (L1210): 3.68

CCOC(=O)c1c[nH]c(=O)n([C@@H]2O[C@H](CO)[C@@H](O)[C@@H]2O)c1=O
pIC50 (CCRF-CEM): < 3.30 | pIC50 [1]: < 3.30 | pIC50 (L1210): < 3.30

CN(C)/C=N\C1=N[C@@H]2[C@H](O1)O[C@H](CO)[C@H]2O
pIC50 (CCRF-CEM): < 3.30 | pIC50 [1]: < 3.30 | pIC50 (L1210): < 3.30

CC(=O)c1cnc2n(c1=O)[C@@H]1[C@H](O2)O[C@H](CO)[C@H]1O
pIC50 (CCRF-CEM): 3.60 | pIC50 [1]: 3.42 | pIC50 (L1210): 3.51

CN(C)/C=N\C1=N[C@@H]2[C@H](O1)O[C@H](CO[Si](C)(C)C(C)(C)C)[C@H]2O[Si](C)(C)C(C)(C)C
pIC50 (CCRF-CEM): 3.67 | pIC50 [1]: 3.65 | pIC50 (L1210): 3.60

O=c1c2c(nc3n1[C@@H]1[C@H](O3)O[C@H](CO)[C@H]1O)CCCC2
pIC50 (CCRF-CEM): < 3.30 | pIC50 [1]: < 3.30 | pIC50 (L1210): < 3.30

CC(=O)c1cnc2n(c1=O)[C@@H]1[C@H](O2)O[C@H](CO[Si](C)(C)C(C)(C)C)[C@H]1O[Si](C)(C)C(C)(C)C
pIC50 (CCRF-CEM): 5.12 | pIC50 [1]: 5.10 | pIC50 (L1210): 5.22

O=c1[nH]c(=O)n([C@@H]2O[C@H](CO)[C@@H](O)[C@@H]2O)c2c1CCCC2
pIC50 (CCRF-CEM): < 3.30 | pIC50 [1]: < 3.30 | pIC50 (L1210): < 3.30

CC(C)(C)[Si](C)(C)OC[C@H]1O[C@H]2Oc3nc4c(c(=O)n3[C@H]2[C@@H]1O[Si](C)(C)C(C)(C)C)CCCC4
Activity [2]: inactive | Activity (Influenza B virus): inactive | pIC50 (CCRF-CEM): 3.90 | EC50 (CCRF-CEM; ccrf-cem): Not Active | Activity (Human alphaherpesvirus 2): inactive | Activity (Sindbis virus): inactive | Activity (Feline coronavirus): inactive | Activity (Punta Toro virus): inactive | pIC50 [1]: 3.89 | Activity (Human alphaherpesvirus 1): inactive | pEC50 (Vaccinia virus): 4.35 | pIC50 (L1210): 3.70 | Activity (Influenza A virus [3]): inactive | Activity (Influenza A virus [4]): inactive | Activity (Human respirovirus 3): inactive | Activity [5]: inactive

CCOC(=O)c1cnc2n(c1=O)[C@@H]1[C@H](O2)O[C@H](CO)[C@H]1O
pIC50 (CCRF-CEM): < 3.30 | pIC50 [1]: < 3.30 | pIC50 (L1210): < 3.30
